Assay outcomes deposited in PubChem by The Scripps Research Institute Molecular Screening Center.
TAAR1 antagonist = human TAAR1 antagonists, primary screen, Fluo-8 calcium fluorescence, CHO RD-HGA16 cells; antagonist; AID 624466, 2012; actives 1.5% (n = 360,000); inhibition, % at 3 µM; Trace amine-associated receptor 1 (Homo sapiens), Q96RJ0;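 active means inhibition above a per-plate cutoff, the mean inhibition of test compounds on that plate plus 3 SD, cut at about 49% in these data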;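 further: 0% = DMSO plus EC80 beta-PEA response and 100% = DMSO alone without agonist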
Target sequence (Q96RJ0 whole entry, looked up): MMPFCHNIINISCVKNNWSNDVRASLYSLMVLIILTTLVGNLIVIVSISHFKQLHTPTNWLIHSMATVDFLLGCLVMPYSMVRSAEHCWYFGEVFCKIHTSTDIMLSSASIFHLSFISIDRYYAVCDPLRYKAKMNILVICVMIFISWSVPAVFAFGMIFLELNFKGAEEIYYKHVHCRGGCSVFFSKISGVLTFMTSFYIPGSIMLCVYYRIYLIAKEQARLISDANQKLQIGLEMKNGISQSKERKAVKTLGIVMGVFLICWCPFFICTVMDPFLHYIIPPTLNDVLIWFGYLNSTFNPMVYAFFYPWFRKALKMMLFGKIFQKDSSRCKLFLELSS
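System: CHO RD-HGA16 cells bearing hTAAR1. Reagent: EC80 β-phenethylamine stimulus. Schedule: seeding 17-24 h prior, 75-min 37 °C, 30-min RT dye loading. Signal: Fluo-8 intracellular calcium dye fluorescence, real-time kinetic reads. Read-out: % inhibition from peak post-agonist over basal fluorescence ratio. Benchmarks: vehicle wells and EC80 agonist wells. Replicates: n of 1.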
CHO parental Ca = ATP-evoked calcium signal inhibitors, parental CHO, primary screen, counter-screen for OX1R antagonist project, cell-based, fluorescence, Fluo-8 calcium dye; actives 0.63% (n = 330,000); AID 463079, 2010; parental CHO-K1, ATP-induced calcium, Fluo-8 fluorescence; inhibition, % at 5.6 µM;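 active means inhibition above that plate's mean sample inhibition plus 3 SD, cut at about 26% in these data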;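 further: 0% = ATP-challenged DMSO wells and 100% = DMSO wells without ATP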
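Assay system – parental CHO cells · Reagent – ATP stimulus · Detection – intracellular calcium via Fluo-8 no-wash fluorescent dye · Evaluation – percent inhibition of ATP-evoked calcium rise, normalized to controls · Controls – ATP wells versus no-ATP DMSO wells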
OX1R antag-1 = OX1R (HCRTR1) antagonists, primary screen, fluorescence, CHO/OX1R cells, Fluo-8 calcium, orexin A; Fluo-8 calcium fluorescence; inhibition, % at 5 µM; actives 0.43% (n = 330,000); AID 434989, 2010;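 active means inhibition above its plate's threshold, mean inhibition of all tested compounds on the plate plus 3 SD, cut at about 37% in these data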;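 further: 0% = orexin A challenge wells and 100% = SB-334867-A antagonist wells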
OX1R antag-2 = antagonists of human orexin 1 receptor (OX1R) | Orexin/Hypocretin receptor type 1 (Homo sapiens), O43613 | actives 1.8% (n = 330,000) | OX1R-expressing cells, FRET antagonist read-out | AID 485270, 2010 | inhibition, % at 6.6 µM; in the data active means inhibition mostly above about 38%, no sharp cut-off; inactive means mostly below about 40%;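 further: 0% = agonist challenge alone and 100% = reference antagonist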
TAAR1 ag = human TAAR1 agonists, primary screen, Fluo-8 calcium fluorescence, CHO RD-HGA16 cells; activation, % at 3 µM; AID 624467, 2012; actives 0.99% (n = 360,000); vehicle wells 0%, saturating PEA agonist 100%;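 active means activation above the mean activation of all test compounds in the run plus 3 SD, cut at about 38% in these data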
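Test system: RD-HGA16 (CHO) cells co-expressing Gα16 and hTAAR1 | Doses: Single dose, 3 µM | Schedule: 17-24 h seeding, 75 min 37 °C dye, 30 min RT | Evaluation: % activation from peak over basal fluorescence ratio, DMSO-to-PEA scaled | Technique: Kinetic Fluo-8 calcium fluorescence | Benchmarks: Low control DMSO, high control PEA (EC100)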
* hit, by the source's call; · = not tested or not shown. In the library only some 4% were active in any assay of this set; here they are far more common.

SMILES	TAAR1 antagonist	CHO parental Ca	OX1R antag-1	OX1R antag-2	TAAR1 ag
O=[N+]([O-])c1ccc(Oc2ncccn2)cc1	-2.6	-7.7	-6.2	44.6*	1.9
CCCC(=O)NCC(c1cccs1)S(=O)(=O)c1ccc(C)cc1 (stereo not given)	-1.6	15.1	-19.9	18.9	0.2
COc1ccccc1CCn1cnc(-c2ccccc2OC)c1CC(C)C	7.0	·	·	·	33.7
COc1ccc(OC)c(NC(=O)c2ccc(-c3csc(C)n3)cc2)c1	0.3	-25.0	17.2	51.2*	-0.8
COc1cc([C@@H]2CC=C(C(=O)O)[C@H](c3ccccc3F)N2S(=O)(=O)c2ccc(C)cc2)cc(OC)c1OC	-9.6	-16.5	0.3	12.8	5.8
CN(C)c1ccc(N=Nc2ccccc2C(=O)OCC(=O)N2CCCC2)cc1	-4.4	-16.3	-24.7	29.2	4.1
COc1c(/C=C2\SC(=Nc3ccccc3Cl)NC2=O)cccc1[N+](=O)[O-]	-4.8	-6.9	-13.5	68.2*	-2.5
C/C(=N\NC(=O)c1ccc(N/N=C(\C)c2ccc(O)cc2)cc1)c1ccc(O)cc1	56.5*	1.8	-11.7	43.0	4.4
CCOC(=O)CC(=O)c1sc2c(c1N)c(=O)[nH]c(=O)n2-c1ccc(OC)cc1	-1.1	-3.3	-4.5	6.8	2.8
COc1ccc(NC(=O)CSc2nc3ccsc3c(=O)n2CCCCCC(=O)O)cc1	49.9*	-2.9	-15.3	23.1	3.8
CC1CCN(C(=O)CSc2nnc3ccc(-c4cccnc4)nn23)CC1	-2.0	-10.2	-24.4	34.8*	-0.6
CC1C(=O)N2CCCc3cc(NC(=O)c4ccccc4F)cc1c32 (stereo not given)	1.0	-25.2	-27.1	2.4	1.2
Cc1cccc(NC(=O)C2CCN(S(=O)(=O)c3cccc4nsnc34)CC2)n1	12.8	-0.1	-9.0	63.6	7.5
O=S(=O)(C=C(c1ccccc1)c1ccccc1)c1ccccc1	5.2	47.9*	42.9*	41.8	2.4
O=C(NCCc1ccccc1Cl)[C@@H]1CCCN1C(=O)[C@@H](NS(=O)(=O)c1ccc(F)cc1F)C1CCCCC1	43.4	·	·	·	26.9
Cc1ccc(CCNC(=O)C2CCN(S(=O)(=O)N3CCOCC3)CC2)cc1	-11.6	1.2	-6.5	5.2	6.7
COC(=O)C1=C(C)N(C)C(=NCC2CC2)NC1c1cccc(Cl)c1 (stereo not given)	-4.2	·	·	·	0.4
COc1ccccc1NC(=O)N(C)C[C@H]1OCc2cn(nn2)CCCC(=O)N([C@H](C)CO)C[C@@H]1C	6.0	·	·	·	0.6
COc1ccc(NC(=O)COC(=O)C2CCN(C(=O)c3ccc(Cl)cc3)CC2)c([N+](=O)[O-])c1	-3.4	-18.2	10.4	37.6*	0.5
Cc1nnc(N/N=C/c2cccc(OCc3ccc(Cl)c(Cl)c3)c2)n1N	-16.4	-8.7	-6.5	43.8*	7.6
Cc1ccccc1CS(=O)(=O)c1nnc([C@H](CC(C)C)NC(=O)OC(C)(C)C)o1	17.3	43.1*	9.6	12.4	2.9
O=C(Nc1ncccn1)c1ccc([N+](=O)[O-])cc1	-15.1	-10.1	-11.8	58.1*	4.3
CC1(C(=O)NCc2cccc3ccccc23)CCN1C(=O)Cc1ccc(-c2ccccc2)cc1 (stereo not given)	48.6*	·	·	·	3.9
COc1cc(-c2nccc3cc4c(cc23)OCO4)cc(OC)c1OC	-4.8	·	·	·	7.9
COc1ccccc1Cc1c(-c2ccco2)nc2cc(C)c(Br)c(C)n12	-7.7	·	·	·	-0.2
SMILES	TAAR1 antagonist	CHO parental Ca	OX1R antag-1	OX1R antag-2	TAAR1 ag
COc1cc(-c2nc3ccccc3c(=O)n2N)cc(OC)c1OC	-6.0	-9.4	-30.9	2.6	1.9
O=C(Cc1ccccc1)NNC(=O)Nc1cccc(Cl)c1	-12.1	5.2	-2.5	7.3	0.9
Cc1ccccc1NC(=O)CSc1nnc2ccc(-c3cccnc3)nn12	-2.5	-7.4	-19.5	53.5*	1.8
CNC(=S)NNC(=O)Cc1ccc(OC)cc1	3.8	6.5	-0.8	1.5	1.8
CCN1C(=O)N/C(=C/c2ccc(Sc3ccc(C)cc3)o2)C1=O	64.8*	63.9*	61.1*	52.2	17.8
Cc1cc(N2CCN(C(=O)OC(C)(C)C)C[C@@H]2C)ccc1N1CCS(=O)(=O)CC1	-17.3	·	·	·	3.4
CCNC(=O)c1cc2c(c(-c3cccc(-c4cc5ccccc5o4)c3)n1)[C@H](CCO)N(C(=O)NC(C)C)C2	55.6*	·	·	·	11.6
COc1cccc(CNC(=O)CN2C(=O)CSc3ccc(S(=O)(=O)N4CCOCC4)cc32)c1	-1.8	-29.3	-26.9	37.0*	-0.3
COCCNC(=O)CSc1nnc(CCCN2C(=O)c3cccc4cccc(c34)C2=O)n1-c1ccccc1	5.3	-13.6	-17.6	28.6	10.3
COc1ccc(CNS(=O)(=O)c2ccccc2Br)c(OC)c1	-28.9	·	·	·	2.0
CCc1cc(Cn2nc(-c3ccccc3)cc2C(=O)NCc2cccs2)on1	63.2*	49.7*	41.6	49.8	11.4
COC(=O)c1sccc1NC(=O)c1ccc(C)cc1	-14.7	-13.6	-31.9	23.2	6.7
COc1ccc(Nc2ncnc3ccc([N+](=O)[O-])cc23)c(OC)c1	-4.1	-4.9	-8.0	66.5*	-0.7
CC(C)(C)C(=O)NC(=S)NNC(=O)c1ccc(-c2ccccc2)cc1	·	100.3*	102.7*	-5.0	·
COc1cccc(-c2nc(CS(=O)(=O)CC(=O)Nc3ccccc3C)c(C)o2)c1	-1.8	-22.8	-9.9	16.6	0.3
CC(Oc1ccc(Cl)cc1Cl)c1nc(-c2ccc(NC(=O)c3cccnc3)cc2)no1 (stereo not given)	57.1*	-14.2	-23.7	-0.5	9.4
Cc1cc2nc3c(=O)n(CCc4ccccc4)c(=O)[nH]c3nc2cc1N	42.9	29.8	18.1	16.2	39.3*
Cc1cc2cc(OCC(=O)O)ccc2n1C	8.2	-1.6	-6.9	58.9*	19.3
Clc1ccc(-n2nnnc2-c2cnc(-c3ccncc3)nc2-c2cccs2)cc1	-6.6	-7.5	-14.9	20.8	-1.4
O=C(CSc1ccc(C(F)(F)F)cc1[N+](=O)[O-])Nc1ccccc1	31.2	58.7*	16.6	7.2	28.1
C/C(=N\NC(=O)c1cccc(N/N=C(\C)c2cc(O)ccc2O)c1)c1cc(O)ccc1O	34.7	-10.3	-10.8	12.3	2.2
COC(=O)CC1C(=O)NCCN1C(=O)CSc1nc2ccc([N+](=O)[O-])cc2s1 (stereo not given)	-3.2	-9.9	-10.8	71.4*	2.5
O=C1Nc2ccc(Br)cc2/C1=C/C1CC=CCC1 (stereo not given)	-34.9	32.7*	-16.0	21.4	2.6
